Assay outcomes (PubChem)
PfGluPho inh = PfG6PD (Plasmodium falciparum) enzyme inhibition; PfGluPho enzyme, NADPH resazurin-diaphorase fluorescence; inhibition, % at 20 µM; hit rate 0.78% among 350,000; AID 504690;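 active = inhibition reaching at least a set limit at 20 µM in the primary screen, cut at about 59% in these data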
iPSC survival up = increases survival of single human iPS cells. hiPSC single-cell survival, ATPlite luminescence; 100% = ROCK inhibitor wells, 0% = DMSO. survival enhancement, % at 20 µM. hit rate 0.044% among 360,000; in the data active = survival enhancement above about 18%;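 note: cells exposed to compounds for 16 hours before the ATP read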
A3A deaminase = blocks human APOBEC3A ssDNA deamination; P31941; inhibition, % at 20 µM; AID 493011; hit rate 0.41% among 330,000; recombinant A3A, FAM/TAMRA ssDNA deamination fluorescence;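 active = at least 40% inhibition at 20 µM here, with at most 30% in a related deaminase screen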
Target sequence (P31941 whole entry, looked up): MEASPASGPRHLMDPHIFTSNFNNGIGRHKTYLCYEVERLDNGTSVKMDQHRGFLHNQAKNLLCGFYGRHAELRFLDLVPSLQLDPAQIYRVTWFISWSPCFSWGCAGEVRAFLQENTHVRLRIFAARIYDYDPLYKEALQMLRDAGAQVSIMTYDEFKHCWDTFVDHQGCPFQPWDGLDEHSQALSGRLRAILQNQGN
APOBEC3G inh = blocks human APOBEC3G single-stranded DNA deamination; Q9HC16; inhibition, % at 20 µM; hit rate 0.28% among 330,000; recombinant A3G, ssDNA deamination FAM/TAMRA fluorescence;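 active = inhibition of at least 40% at 20 µM, with no more than 30% in the related APOBEC3A deaminase screen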
Target sequence (Q9HC16 whole entry, looked up): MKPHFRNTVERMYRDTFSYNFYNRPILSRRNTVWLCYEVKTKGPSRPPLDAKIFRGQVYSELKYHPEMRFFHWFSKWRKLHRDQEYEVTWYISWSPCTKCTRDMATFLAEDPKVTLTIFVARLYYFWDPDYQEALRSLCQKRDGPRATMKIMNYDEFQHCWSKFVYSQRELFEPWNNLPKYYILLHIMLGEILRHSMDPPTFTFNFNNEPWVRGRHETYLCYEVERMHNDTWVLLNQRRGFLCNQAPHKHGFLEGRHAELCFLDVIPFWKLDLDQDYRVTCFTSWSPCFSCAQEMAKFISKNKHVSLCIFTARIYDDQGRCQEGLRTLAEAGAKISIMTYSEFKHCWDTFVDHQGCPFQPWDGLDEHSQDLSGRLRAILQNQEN
HKDC1 inh = inhibitors of human hexokinase HKDC1; Q2TB90; recombinant HKDC1, G6PDH/diaphorase resazurin coupled fluorescence; inhibition, % at 20 µM; hit rate 0.16% among 340,000; AID 493160;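 active = inhibition above about 35% when tested at 20 µM, limit read from the data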
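Test system: recombinant HKDC1 (HK5) hexokinase enzyme, produced in-house; Amount: enzyme 5 µg/mL final; Buffer or medium: Tris pH 8.0 buffer with MgCl2, Tween-20, BSA, BME; Reagent: glucose and ATP substrates; Doses: 20 µM test compound, 1% DMSO; Incubation: 90 min reaction incubation at room temperature, dark; Detection: resorufin fluorescence at 613 nm.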
A3A conf = confirmation of human APOBEC3A DNA deaminase inhibitors; shares compounds with A3A deaminase; recombinant A3A, ssDNA deaminase UDG fluorescence assay; inhibition, % at 20 µM; hit rate 63% among 1,400; AID 493151;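 active = inhibition reaching a set limit, 80% of the first screen's cutoff, at 20 µM in any replicate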
UDG ctr A3A = counter-screen for APOBEC3A inhibitors: UDG; inhibition, % at 20 µM; shares compounds with A3A deaminase; UDG counterscreen, FAM/TAMRA uracil oligo fluorescence; 1,000 tested, under 10 active; call rule not given here
Hits are given with their value. This is a sample that favours compounds with a hit; in the whole collection about 1.4% have one here.

COc1ccc2cc(C#CC3=CC(=O)C[C@H](c4ccc(F)cc4)C3)ccc2c1 was read as PfGluPho inh inactive and iPSC survival up inactive.
O=C(c1cccc(S(=O)(=O)NCc2ccc3c(c2)OCO3)c1)N1CCCC1 was read as PfGluPho inh inactive, iPSC survival up inactive, A3A deaminase 89, APOBEC3G inh inactive, HKDC1 inh inactive, A3A conf inactive and UDG ctr A3A inactive.
Screening Cc1ccc(NC(=O)CSCC(=O)NC2(C)CCS(=O)(=O)C2)cc1 (stereo not drawn) returned PfGluPho inh inactive, iPSC survival up inactive, A3A deaminase inactive, APOBEC3G inh inactive and HKDC1 inh inactive.
Screening CCOc1ccc(/C=c2\sc3nc(-c4ccco4)nn3c2=O)cc1OCC returned PfGluPho inh inactive, iPSC survival up inactive, A3A deaminase 74, APOBEC3G inh inactive, HKDC1 inh inactive, A3A conf 31 and UDG ctr A3A inactive.
`CCCOc1cccc(C(=O)NCCNC(=O)c2cnccn2)c1` gave PfGluPho inh inactive, iPSC survival up inactive, A3A deaminase inactive, APOBEC3G inh inactive and HKDC1 inh inactive.
Screening CCOCc1cnc(C)nc1NCC(=O)c1c(C)[nH]c2ccccc12 returned PfGluPho inh inactive, iPSC survival up inactive, A3A deaminase inactive, APOBEC3G inh inactive and HKDC1 inh inactive.
Screening CN(C)/C=C1\NC(=S)N(c2ccccc2)C1=O returned PfGluPho inh inactive, iPSC survival up inactive, A3A deaminase inactive, APOBEC3G inh inactive and HKDC1 inh inactive.
For CSc1ncnc2c1ncn2CCCN(C)Cc1ccco1 the results were PfGluPho inh inactive and iPSC survival up inactive.
Screening CC(C)C(CO)N1CCN(Cc2ccccc2)CCC1=O (stereo not drawn) returned PfGluPho inh inactive, iPSC survival up inactive, A3A deaminase 61, APOBEC3G inh inactive, HKDC1 inh inactive, A3A conf 51 and UDG ctr A3A inactive.
Screening CCC(C)N(C(=O)COc1ccc(Cl)c2cccnc12)C1CCS(=O)(=O)C1 (stereo not drawn) returned PfGluPho inh inactive, iPSC survival up inactive, A3A deaminase 62, APOBEC3G inh inactive, HKDC1 inh inactive and A3A conf inactive.
COc1ccc(NC(=O)C(=O)N2N=C3CCCCC3C2(O)C(F)(F)F)cc1 (stereo not drawn) was read as PfGluPho inh inactive, iPSC survival up inactive, A3A deaminase 55, APOBEC3G inh inactive, HKDC1 inh inactive, A3A conf 54 and UDG ctr A3A inactive.
`Cc1nc2ccccn2c1C(=O)/C=C/c1ccc(F)cc1` gave PfGluPho inh inactive, iPSC survival up inactive, A3A deaminase inactive, APOBEC3G inh inactive and HKDC1 inh inactive.
`COc1ccc(NC(=O)CSc2nnc3n2CCCCC3)cc1OC` gave PfGluPho inh inactive and iPSC survival up inactive.
CC(C)[N+](C)(C)CC#CC(O)(c1ccccc1)c1ccccc1 was read as PfGluPho inh inactive, iPSC survival up inactive, A3A deaminase 65.2, APOBEC3G inh inactive, HKDC1 inh inactive, A3A conf 73.0 and UDG ctr A3A inactive.
Screening O=C(C[n+]1cccc(C(=O)Nc2ccccc2)c1)c1ccccc1 returned iPSC survival up inactive.
`COc1cccc(NC(=O)CN(C)C(=O)CCCNC(=O)c2ccc(Cl)cc2)c1` gave PfGluPho inh inactive, iPSC survival up inactive, A3A deaminase inactive, APOBEC3G inh inactive and HKDC1 inh inactive.
Screening CCOc1ccc(NC(=O)CN(C)C(=O)c2ccc(NC3CC3)c([N+](=O)[O-])c2)cc1OCC returned PfGluPho inh inactive, iPSC survival up inactive, A3A deaminase inactive, APOBEC3G inh inactive and HKDC1 inh inactive.
Screening C[n+]1cccc(C(=O)NCC2CCCO2)c1 (stereo not drawn) returned PfGluPho inh inactive, iPSC survival up inactive, A3A deaminase 79.1, APOBEC3G inh inactive, HKDC1 inh inactive, A3A conf 75.5 and UDG ctr A3A inactive.
C=CCn1c(CSc2ccc(C)cc2)n[nH]c1=S was read as PfGluPho inh inactive, iPSC survival up inactive, A3A deaminase inactive, APOBEC3G inh inactive and HKDC1 inh inactive.
`COCc1cc(=O)n2[nH]c(-c3ccsc3-n3c(C)ccc3C)cc2n1` gave PfGluPho inh inactive, iPSC survival up inactive, A3A deaminase inactive, APOBEC3G inh inactive and HKDC1 inh inactive.
For COc1ccc(NC(=O)/C=C/c2cccc(Br)c2)cn1 the results were PfGluPho inh inactive, iPSC survival up inactive, A3A deaminase 41, APOBEC3G inh inactive, HKDC1 inh inactive, A3A conf 15 and UDG ctr A3A inactive.
CN1CCC(=C2c3ccccc3C(O)c3ccccc32)CC1 (stereo not drawn) was read as PfGluPho inh inactive, iPSC survival up inactive, A3A deaminase inactive, APOBEC3G inh inactive and HKDC1 inh inactive.
`CC(C)(C)c1ccc(C(=O)NC(=S)NNC(=O)COc2ccccc2)cc1` gave PfGluPho inh inactive, iPSC survival up inactive, A3A deaminase inactive, APOBEC3G inh inactive and HKDC1 inh inactive.
`O=C(CCc1ccccc1)Nc1ncn[nH]1` gave PfGluPho inh inactive, iPSC survival up inactive, A3A deaminase 93.6, APOBEC3G inh inactive, HKDC1 inh inactive, A3A conf inactive and UDG ctr A3A inactive.
Screening CC1CC(C)(C)OC(C[N+]2(C)CCCCC2)O1 (stereo not drawn) returned PfGluPho inh inactive, iPSC survival up inactive, A3A deaminase 48.8, APOBEC3G inh inactive, HKDC1 inh inactive, A3A conf 76.5 and UDG ctr A3A inactive.
For COc1ccc(CN(C)C(=O)CCCNC(=O)c2ccc(Cl)cc2)cc1 the results were PfGluPho inh inactive, iPSC survival up inactive, A3A deaminase 46, APOBEC3G inh inactive, HKDC1 inh inactive and A3A conf inactive.
Screening N#C/C(=C/c1ccc(OCc2ccc(C(=O)O)cc2)cc1)C(=O)Nc1ccccc1 returned PfGluPho inh inactive, iPSC survival up inactive, A3A deaminase 78.9, APOBEC3G inh inactive, HKDC1 inh inactive, A3A conf 75.3 and UDG ctr A3A inactive.
`O=C(Nc1ccccc1)c1cc2ccccc2c(=O)s1` gave PfGluPho inh inactive, iPSC survival up inactive, A3A deaminase inactive, APOBEC3G inh inactive and HKDC1 inh inactive.
`COc1ccc2[nH]c(=O)c(CN(C(=O)c3ccco3)C(C)C)cc2c1` gave PfGluPho inh inactive, iPSC survival up inactive, A3A deaminase 56.2, APOBEC3G inh inactive, HKDC1 inh inactive, A3A conf 61.0 and UDG ctr A3A inactive.
